Measurements taken from article PMC3177601 (Bioorganic & medicinal chemistry letters, 2009).
Read-outs that look alike come from different tables or passages of the source. Values belong to the compound of their own block, whether it stands above or below them.

Legend:
[1] = target: M3 (Homo sapiens, UniProt P20309); assay: M3 calcium mobilization assay in M3 CHO cells; type: cell-based; details: at 30 μM
Summary of the method: (§1)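 Test compound at 30 μM is added with an EC20 concentration of ACh. Readout is intracellular calcium mobilization in CHO cells expressing the given mAChR subtype; M2 and M4 cells are co-transfected with Gqi5 for calcium coupling. Values are means of at least three independent determinations.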

[2] = target: T1, M5 (Homo sapiens, UniProt P08912); assay: M5 fold-shift experiments of the ACh CRC in M5 CHO cells; type: cell-based; details: 30 μM compound
T1 sequence (P08912 1-532): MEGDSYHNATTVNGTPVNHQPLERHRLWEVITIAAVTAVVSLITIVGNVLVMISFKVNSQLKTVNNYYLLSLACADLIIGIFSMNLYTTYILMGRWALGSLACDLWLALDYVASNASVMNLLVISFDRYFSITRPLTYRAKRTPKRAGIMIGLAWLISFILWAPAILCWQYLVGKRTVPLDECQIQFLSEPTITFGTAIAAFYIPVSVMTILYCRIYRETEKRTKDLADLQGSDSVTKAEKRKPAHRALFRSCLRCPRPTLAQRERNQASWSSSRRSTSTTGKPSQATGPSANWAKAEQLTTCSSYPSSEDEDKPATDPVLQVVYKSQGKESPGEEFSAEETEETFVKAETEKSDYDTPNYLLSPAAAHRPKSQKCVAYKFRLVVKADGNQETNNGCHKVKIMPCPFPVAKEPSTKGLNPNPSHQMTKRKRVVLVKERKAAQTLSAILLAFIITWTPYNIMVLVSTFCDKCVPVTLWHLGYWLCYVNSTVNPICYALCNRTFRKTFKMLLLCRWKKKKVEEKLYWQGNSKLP
Summary of the method: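 Fold-shift assay in M5 CHO cells: a full ACh concentration-response curve is run with or without 30 μM test compound, read out as intracellular calcium mobilization. Potentiation is taken as the leftward shift of the ACh curve. Values are means of at least three independent determinations.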

[3] = target: T2, M2 (Homo sapiens, UniProt P08172); assay: M2 calcium mobilization assay in M2 CHO cells co-transfected with Gqi5; type: cell-based
T2 sequence (P08172 1-466): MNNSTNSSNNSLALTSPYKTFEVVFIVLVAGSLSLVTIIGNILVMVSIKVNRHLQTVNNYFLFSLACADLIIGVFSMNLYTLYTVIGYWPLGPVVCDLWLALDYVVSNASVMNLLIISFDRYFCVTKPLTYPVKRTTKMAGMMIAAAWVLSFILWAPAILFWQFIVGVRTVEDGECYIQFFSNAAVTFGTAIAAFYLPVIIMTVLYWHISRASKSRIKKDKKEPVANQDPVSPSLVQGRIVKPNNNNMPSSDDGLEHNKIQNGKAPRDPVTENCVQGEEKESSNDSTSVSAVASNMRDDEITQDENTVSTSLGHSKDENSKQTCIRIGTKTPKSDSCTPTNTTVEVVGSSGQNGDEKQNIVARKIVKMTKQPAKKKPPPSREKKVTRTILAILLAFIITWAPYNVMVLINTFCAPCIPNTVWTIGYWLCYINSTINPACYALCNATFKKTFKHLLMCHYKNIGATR
Summary of the method: as §1

[4] = target: T3, M4 (Homo sapiens, UniProt P08173); assay: M4 calcium mobilization assay in M4 CHO cells co-transfected with Gqi5; type: cell-based
T3 sequence (P08173 1-479): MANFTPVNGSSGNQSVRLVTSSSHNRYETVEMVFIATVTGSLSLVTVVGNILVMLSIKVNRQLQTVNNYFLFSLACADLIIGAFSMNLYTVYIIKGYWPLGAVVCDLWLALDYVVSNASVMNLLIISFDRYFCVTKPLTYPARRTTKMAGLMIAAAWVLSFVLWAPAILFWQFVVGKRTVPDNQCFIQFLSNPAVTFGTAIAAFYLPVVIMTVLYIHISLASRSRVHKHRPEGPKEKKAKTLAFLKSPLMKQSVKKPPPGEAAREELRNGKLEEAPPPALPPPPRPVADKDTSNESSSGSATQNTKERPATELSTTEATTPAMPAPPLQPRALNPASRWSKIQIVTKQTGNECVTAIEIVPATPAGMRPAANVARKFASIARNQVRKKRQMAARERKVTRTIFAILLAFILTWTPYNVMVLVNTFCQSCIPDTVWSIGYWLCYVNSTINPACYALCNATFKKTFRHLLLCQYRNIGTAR
Summary of the method: as §1

[5] = target: T1, M5; details: 30 μM compound; cited from earlier work
[6] = target: T1, M5; details: cited from earlier work
[7] = target: T4, M1 (Homo sapiens, UniProt P11229); assay: M1 PAM intracellular calcium mobilization assay in M1 CHO cells; type: cell-based; details: at 30 μM
T4 sequence (P11229 1-460): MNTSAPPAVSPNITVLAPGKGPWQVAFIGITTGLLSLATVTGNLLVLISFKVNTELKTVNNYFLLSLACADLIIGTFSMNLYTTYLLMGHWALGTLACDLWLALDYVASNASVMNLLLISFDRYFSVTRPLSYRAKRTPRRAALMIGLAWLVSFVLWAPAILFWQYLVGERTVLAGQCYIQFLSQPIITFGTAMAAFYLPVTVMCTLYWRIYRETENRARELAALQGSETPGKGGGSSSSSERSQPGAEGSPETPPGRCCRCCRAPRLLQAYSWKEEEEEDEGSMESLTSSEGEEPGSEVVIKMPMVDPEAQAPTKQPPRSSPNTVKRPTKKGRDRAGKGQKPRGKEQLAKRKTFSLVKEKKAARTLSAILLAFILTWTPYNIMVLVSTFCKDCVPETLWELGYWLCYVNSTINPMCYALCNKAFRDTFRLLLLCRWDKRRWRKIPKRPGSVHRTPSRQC
Summary of the method: as §1

[8] = system: M1–M4; assay: mAChR selectivity CRCs at M1-M5 CHO cells with submaximal ACh; type: cell-based; details: CRCs at M1-M5 CHO cells with EC20 of ACh
Summary of the method: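 Test compound concentration-response curves are run against an EC20 of ACh in mAChR-expressing CHO cells, read out as intracellular calcium mobilization. M2 and M4 lines are co-transfected with Gqi5. Response is expressed as % of ACh maximum. Values are means of at least three independent determinations.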

[9] = at 30 μM, cells co-transfected with Gqi5

Chain of M3 (P20309 whole entry): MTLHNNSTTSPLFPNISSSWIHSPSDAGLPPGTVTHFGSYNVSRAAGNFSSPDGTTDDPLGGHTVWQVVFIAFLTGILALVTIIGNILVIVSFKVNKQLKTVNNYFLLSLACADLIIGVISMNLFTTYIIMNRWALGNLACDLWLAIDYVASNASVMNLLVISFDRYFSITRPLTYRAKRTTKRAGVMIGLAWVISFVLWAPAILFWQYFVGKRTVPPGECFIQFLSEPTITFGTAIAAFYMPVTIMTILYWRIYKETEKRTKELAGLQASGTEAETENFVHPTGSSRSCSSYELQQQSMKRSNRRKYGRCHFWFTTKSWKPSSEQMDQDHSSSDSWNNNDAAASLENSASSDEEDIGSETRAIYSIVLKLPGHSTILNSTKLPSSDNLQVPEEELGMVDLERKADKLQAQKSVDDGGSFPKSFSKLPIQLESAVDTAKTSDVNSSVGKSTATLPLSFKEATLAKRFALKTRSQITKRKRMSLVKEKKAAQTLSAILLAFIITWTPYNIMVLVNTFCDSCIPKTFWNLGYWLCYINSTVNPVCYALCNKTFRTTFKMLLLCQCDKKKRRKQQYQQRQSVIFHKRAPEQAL

elevation of an ACh EC20 / activation at M3 [1]: only modest activation | leftward shift of the ACh CRC at M5 [2]: > 50 fold
Compound: O=C1C(=O)N(Cc2ccc(-c3ccccc3)cc2)c2ccc(OC(F)(F)F)cc21 [6a]

leftward shift of the ACh CRC at M5 [2]: > 50 fold
Compound: O=C1C(=O)N(Cc2ccc(-c3ccsc3)cc2)c2ccc(OC(F)(F)F)cc21 [6b]

Compound: O=C1C(=O)N(Cc2ccc(Br)cc2)c2ccccc21 [VU0119498]
activity at M2 ([3]; Gi/o-coupled M2, cells co-transfected with Gqi5): devoid of activity | activity at M4 ([4]; Gi/o-coupled M4, cells co-transfected with Gqi5): devoid of activity

Compound: COc1ccc(CN2C(=O)C(=O)c3cc(OC(F)(F)F)ccc32)cc1 [VU0238429]
leftward shift of the ACh CRC at M5 [5]: 14 fold | increase of ACh affinity for M5 ([6]; 30 μM compound): ~ 11 fold | displacement of [3H]-NMS from binding to M5 [6]: did not displace

elevation of an ACh EC20 at M2 [3, 9]: no elevation | elevation of an ACh EC20 / activation at M3 [1]: no elevation | elevation of an ACh EC20 at M1 [7]: no elevation | leftward shift of the ACh CRC at M5 [2]: ~ 5 fold | elevation of an ACh EC20 at M4 [4, 9]: no elevation
Compound: O=C1C(=O)N(Cc2ccc(Oc3ccccc3)cc2)c2ccc(OC(F)(F)F)cc21 [VU0400265]

Compound: COc1ccc(CN2C(=O)C(=O)c3ccc(OC(F)(F)F)cc32)cc1 [compound 11]
mAChR selectivity [8]: lost

Compound: O=C1C(=O)N(Cc2ccc(-c3ccccc3)cc2)c2cc(OC(F)(F)F)ccc21 [compound 12]
mAChR selectivity [8]: lost
